Source: ChEMBL document CHEMBL1124824, “Synthesis and biological activity of atrial natriuretic factor analogues: effect of modifications to the disulfide bridge” (J Med Chem, 1990)
Starred links: 1 amine or outer side, 2 acyl side, 3 side chain; linkers in the order of their positions; H or OH if unused. Positions of bridges follow the written chain, without caps; N, C: chain ends. Non-standard residues stand in square brackets, D forms with d. Residues, ends and D or L forms follow the SMILES beside them. Pen = CC(C)(S)[C@H](N)C(=O)O; hCys = N[C@@H](CCS)C(=O)O; X2 = O=C(CCC[*:2])[*:1]; X1 = O=C(CC[*:2])[*:1]

How the values were obtained:
[1] = organism: Rattus norvegicus; assay: Compound was tested for the K+ excretion for treated over control animals; type: functional
In short: (§1)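 Male Sprague-Dawley rats (300-325 g) under halothane/lidocaine had femoral artery, femoral vein and bladder cannulated. After at least 1 h of recovery in restraint, they received Ringer's (1.2 mL/h), with 10-min urine collections over a 30-min control period. Infusion of 0.5 μg/kg per min for 30 min and a 30-min Ringer's recovery followed. Na+, K+ and Cl- were measured with an electrolyte analyzer, reported as treated minus control μmol/sample. Volume ratio is treated/control over three consecutive 10-min samples, six animals.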

[2] = organism: Rattus norvegicus; assay: Compound was tested for the Na+ excretion for treated over control animals; type: functional; in short: as §1
[3] = organism: Rattus norvegicus; assay: Compound was tested for antihypertensive activity in 5/6 nephrectomized rats.; type: functional
In short: (§2)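 Rats were anesthetized with halothane after skin infiltration with 2% lidocaine, and the femoral artery and vein were cannulated. After recovery, arterial pressure was recorded. A saline control period was followed by i.v. infusion in 30-min steps at 0.1, 0.2, 0.5 and 1.0 μg/kg per min (70 μL/kg per min). Hydralazine (100 μg/kg per min) was given for standardization. ED50 is in nmol/kg per min, from six animals.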

[4] = organism: Rattus norvegicus; assay: Compound was tested for antihypertensive activity in DOCA nephrectomized rats.; type: functional; in short: as §2
[5] = system: Rattus norvegicus; assay: Compound was tested for diuretic activity and the ratio of urine volume for treated over control animals was reported after infused at a dose of 0.5 ug/kg.; type: functional; in short: as §1
[6] = target: T1, Atrial natriuretic peptide receptor 2 (Bos taurus, UniProt P46197); assay: Binding affinity was determined based on the displacement of [125]r-ANF (99-126) from binding sites on bovine adrenal zona glomerulosa cell membranes (Atrionatriuretic peptide receptor B)
T1 sequence (P46197 whole entry): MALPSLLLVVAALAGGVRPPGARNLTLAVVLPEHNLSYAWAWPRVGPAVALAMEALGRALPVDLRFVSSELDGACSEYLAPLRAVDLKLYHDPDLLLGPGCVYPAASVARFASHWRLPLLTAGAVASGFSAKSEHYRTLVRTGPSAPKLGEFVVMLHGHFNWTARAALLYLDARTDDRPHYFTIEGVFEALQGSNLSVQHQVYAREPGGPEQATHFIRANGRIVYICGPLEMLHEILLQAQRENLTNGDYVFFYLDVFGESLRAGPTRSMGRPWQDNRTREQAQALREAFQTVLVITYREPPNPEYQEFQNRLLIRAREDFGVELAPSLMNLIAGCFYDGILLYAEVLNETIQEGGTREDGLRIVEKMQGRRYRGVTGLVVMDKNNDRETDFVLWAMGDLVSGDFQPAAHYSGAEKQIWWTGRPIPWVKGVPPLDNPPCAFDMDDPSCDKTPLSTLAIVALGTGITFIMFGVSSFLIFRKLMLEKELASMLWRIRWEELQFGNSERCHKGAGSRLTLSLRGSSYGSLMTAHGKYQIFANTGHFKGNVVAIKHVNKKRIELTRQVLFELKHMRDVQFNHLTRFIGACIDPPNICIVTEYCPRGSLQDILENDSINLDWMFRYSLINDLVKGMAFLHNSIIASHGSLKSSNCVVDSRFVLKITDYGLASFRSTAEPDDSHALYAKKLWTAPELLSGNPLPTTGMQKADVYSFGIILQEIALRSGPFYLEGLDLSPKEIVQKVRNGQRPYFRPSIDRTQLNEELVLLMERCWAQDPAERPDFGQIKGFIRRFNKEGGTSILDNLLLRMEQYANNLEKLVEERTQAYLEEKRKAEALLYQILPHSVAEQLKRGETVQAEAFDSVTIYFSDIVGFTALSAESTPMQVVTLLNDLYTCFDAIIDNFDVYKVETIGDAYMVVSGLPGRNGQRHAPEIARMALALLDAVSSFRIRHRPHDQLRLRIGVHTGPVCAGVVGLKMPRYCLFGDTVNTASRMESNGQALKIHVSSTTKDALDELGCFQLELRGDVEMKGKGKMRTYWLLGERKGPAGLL

[7] = target: T2, Atrial natriuretic peptide receptor 3 (Mus musculus, UniProt P70180); assay: Binding affinity was determined based on the displacement of [125]r-ANF (99-126) from binding sites on mouse fibroblasts (NIH 3T3) cells (Atrionatriuretic peptide receptor C).
T2 sequence (P70180 whole entry): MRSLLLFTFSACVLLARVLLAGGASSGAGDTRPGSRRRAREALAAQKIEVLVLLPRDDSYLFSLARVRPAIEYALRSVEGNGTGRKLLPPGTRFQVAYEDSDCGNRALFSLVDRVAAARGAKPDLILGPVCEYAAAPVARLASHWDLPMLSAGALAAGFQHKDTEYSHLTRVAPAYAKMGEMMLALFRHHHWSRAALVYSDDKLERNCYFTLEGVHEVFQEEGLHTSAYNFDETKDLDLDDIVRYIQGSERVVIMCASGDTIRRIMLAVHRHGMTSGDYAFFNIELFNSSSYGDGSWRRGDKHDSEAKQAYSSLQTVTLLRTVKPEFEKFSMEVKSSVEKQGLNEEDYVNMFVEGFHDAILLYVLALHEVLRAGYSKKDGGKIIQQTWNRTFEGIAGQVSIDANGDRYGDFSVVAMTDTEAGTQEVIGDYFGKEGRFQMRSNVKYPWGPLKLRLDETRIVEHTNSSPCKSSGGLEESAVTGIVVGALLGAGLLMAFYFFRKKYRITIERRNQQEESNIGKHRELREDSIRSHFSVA

[8] = organism: Oryctolagus cuniculus; assay: Compound was tested for the inhibition of the stimulated contractions of the superfused rabbit thoracic aortic rings.; type: functional, Aorta
In short: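 Rabbit thoracic aorta rings (4 mm) were held isometrically at 10-g resting tension, superfused and precontracted with phenylephrine. Test peptide was added to the superfusate above the tissue in successively higher doses after each recovery. Doses were based on peptide content. EC50 came from the dose-response curve, mean of three determinations ± SEM.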

[9] = organism: Rattus norvegicus; assay: Compound was tested for the Cl- excretion for treated over control animals; type: functional; in short: as §1
[10] = organism: Rattus norvegicus; assay: Compound was tested for the K+ excretion for treated over control animals.; type: functional; in short: as §1
[11] = organism: Rattus norvegicus; assay: Compound was tested for the Na+ excretion for treated over control animals.; type: functional; in short: as §1

Compound	Electrolyte excretion [1]	Electrolyte excretion [2]	ED50 [3]	ED50 [4]	Ratio [5]	IC50 [6]	IC50 [7]	EC50 [8]	Electrolyte excretion [9]	Electrolyte excretion [10]	Electrolyte excretion [11]
CC[C@H](C)[C@@H]1NC(=O)[C@H](CCCN=C(N)N)NC(=O)[C@H](CC(=O)O)NC(=O)[C@H]([C@@H](C)CC)NC(=O)[C@H](CCCN=C(N)N)NC(=O)CNC(=O)CNC(=O)[C@H](Cc2ccccc2)NC(=O)[C@@H](NC(=O)[C@H](CO)NC(=O)[C@@H](N)CO)CSSC[C@@H](C(=O)N[C@@H](CC(N)=O)C(=O)N[C@@H](CO)C(=O)N[C@@H](Cc2ccccc2)C(=O)N[C@@H](CCCN=C(N)N)C(=O)N[C@@H](Cc2ccc(O)cc2)C(=O)O)NC(=O)CNC(=O)[C@H](CC(C)C)NC(=O)CNC(=O)[C@H](CO)NC(=O)[C@H](CCC(N)=O)NC(=O)[C@H](C)NC(=O)CNC1=O (H-SSCFGGRIDRIGAQSGLGCNSFRY-OH; disulfide 3-19)	23 uM sample-1	79.6 uM sample-1	0.13 nM/min/kg	0.16 nM/min/kg	2.7	–	–	–	–	–	–
CC[C@H](C)[C@@H]1NC(=O)[C@H](CCCN=C(N)N)NC(=O)[C@H](CC(=O)O)NC(=O)[C@H]([C@@H](C)CC)NC(=O)[C@H](CCCN=C(N)N)NC(=O)CNC(=O)CNC(=O)[C@H](Cc2ccccc2)NC(=O)[C@@H](N)CSSC[C@@H](C(=O)N[C@@H](CC(N)=O)C(=O)N[C@@H](CO)C(=O)N[C@@H](Cc2ccccc2)C(=O)N[C@@H](CCCN=C(N)N)C(=O)N[C@@H](Cc2ccc(O)cc2)C(=O)O)NC(=O)CNC(=O)[C@H](CC(C)C)NC(=O)CNC(=O)[C@H](CO)NC(=O)[C@H](CCC(N)=O)NC(=O)[C@H](C)NC(=O)CNC1=O (H-CFGGRIDRIGAQSGLGCNSFRY-OH; disulfide 1-17)	12.9 uM sample-1	15.9 uM sample-1	–	0.1 nM/min/kg	–	3.6 nM	0.5 nM	3.1e-10 M 50ul-1	28.5 umol/sample	–	–
CC[C@H](C)[C@@H]1NC(=O)[C@H](CCCN=C(N)N)NC(=O)[C@H](CC(=O)O)NC(=O)[C@H]([C@@H](C)CC)NC(=O)[C@H](CCCN=C(N)N)NC(=O)CNC(=O)CNC(=O)[C@H](Cc2ccccc2)NC(=O)[C@@H](NC(=O)[C@H](CO)NC(=O)[C@H](CO)NC(=O)[C@H](CCCN=C(N)N)NC(=O)[C@H](CC(C)C)NC(=O)[C@@H](N)CO)CSSC[C@@H](C(=O)N[C@@H](CC(N)=O)C(=O)N[C@@H](CO)C(=O)N[C@@H](Cc2ccccc2)C(=O)N[C@@H](CCCN=C(N)N)C(=O)N[C@@H](Cc2ccc(O)cc2)C(=O)O)NC(=O)CNC(=O)[C@H](CC(C)C)NC(=O)CNC(=O)[C@H](CO)NC(=O)[C@H](CCC(N)=O)NC(=O)[C@H](C)NC(=O)CNC1=O	16.2 uM sample-1	57.4 uM sample-1	0.14 nM/min/kg	0.1 nM/min/kg	3.1	–	–	–	72.4 umol/sample	–	–
CC[C@H](C)[C@@H]1NC(=O)[C@H](CCCN=C(N)N)NC(=O)[C@H](CC(=O)O)NC(=O)[C@H]([C@@H](C)CC)NC(=O)[C@H](CCCN=C(N)N)NC(=O)CNC(=O)CNC(=O)[C@H](Cc2ccccc2)NC(=O)CCC=CC[C@@H](C(=O)N[C@@H](CC(N)=O)C(=O)N[C@@H](CO)C(=O)N[C@@H](Cc2ccccc2)C(=O)N[C@@H](CCCN=C(N)N)C(=O)N[C@@H](Cc2ccc(O)cc2)C(=O)O)NC(=O)CNC(=O)[C@H](CC(C)C)NC(=O)CNC(=O)[C@H](CO)NC(=O)[C@H](CCC(N)=O)NC(=O)[C@H](C)NC(=O)CNC1=O	–	–	1.2 nM/min/kg	–	2.5	–	–	–	7.3 umol/sample	3.2 uM sample-1	0.4 uM sample-1
CC[C@H](C)[C@@H]1NC(=O)[C@H](CCCN=C(N)N)NC(=O)[C@H](CC(=O)O)NC(=O)[C@H]([C@@H](C)CC)NC(=O)[C@H](CCCN=C(N)N)NC(=O)CNC(=O)CNC(=O)[C@H](Cc2ccccc2)NC(=O)CCCSC(C)(C)[C@@H](C(=O)N[C@@H](CC(N)=O)C(=O)N[C@@H](CO)C(=O)N[C@@H](Cc2ccccc2)C(=O)N[C@@H](CCCN=C(N)N)C(=O)N[C@@H](Cc2ccc(O)cc2)C(=O)O)NC(=O)CNC(=O)[C@H](CC(C)C)NC(=O)CNC(=O)[C@H](CO)NC(=O)[C@H](CCC(N)=O)NC(=O)[C@H](C)NC(=O)CNC1=O (FGGRIDRIGAQSGLG[Pen]NSFRY-OH; linker N-16 via X2)	24.8 uM sample-1	17.9 uM sample-1	0.11 nM/min/kg	0.14 nM/min/kg	3	–	–	–	39.6 umol/sample	–	–
CC[C@H](C)[C@@H]1NC(=O)[C@H](CCCN=C(N)N)NC(=O)[C@H](CC(=O)O)NC(=O)[C@H]([C@@H](C)CC)NC(=O)[C@H](CCCN=C(N)N)NC(=O)CNC(=O)CNC(=O)[C@H](Cc2ccccc2)NC(=O)CCSCC[C@@H](C(=O)N[C@@H](CC(N)=O)C(=O)N[C@@H](CO)C(=O)N[C@@H](Cc2ccccc2)C(=O)N[C@@H](CCCN=C(N)N)C(=O)N[C@@H](Cc2ccc(O)cc2)C(=O)O)NC(=O)CNC(=O)[C@H](CC(C)C)NC(=O)CNC(=O)[C@H](CO)NC(=O)[C@H](CCC(N)=O)NC(=O)[C@H](C)NC(=O)CNC1=O (FGGRIDRIGAQSGLG[hCys]NSFRY-OH; linker N-16 via X1)	3.5 uM sample-1	7.2 uM sample-1	1.2 nM/min/kg	0.83 nM/min/kg	1.7	–	–	–	15.9 umol/sample	–	–
CC[C@H](C)[C@@H]1NC(=O)[C@H](CCCN=C(N)N)NC(=O)[C@H](CC(=O)O)NC(=O)[C@H]([C@@H](C)CC)NC(=O)[C@H](CCCN=C(N)N)NC(=O)CNC(=O)CNC(=O)[C@H](Cc2ccccc2)NC(=O)CCCSC[C@@H](C(=O)N[C@@H](CC(N)=O)C(=O)N[C@@H](CO)C(=O)N[C@@H](Cc2ccccc2)C(=O)N[C@@H](CCCN=C(N)N)C(=O)N[C@@H](Cc2ccc(O)cc2)C(=O)O)NC(=O)CNC(=O)[C@H](CC(C)C)NC(=O)CNC(=O)[C@H](CO)NC(=O)[C@H](CCC(N)=O)NC(=O)[C@H](C)NC(=O)CNC1=O (FGGRIDRIGAQSGLGCNSFRY-OH; linker N-16 via X2)	10.2 uM sample-1	34 uM sample-1	1.1 nM/min/kg	0.72 nM/min/kg	2.8	–	–	–	41.1 umol/sample	–	–
